The values below come from PubChem BioAssay.

Calls of active or inactive are those of the source.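 How the source made its calls, unless noted: active means inhibition above 20% together with a positive visual image hit; inconclusive means visual image hit but inhibition not above 20%; inactive means no visual image hit.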

Assay [1] is described as follows: inhibitors of TNFa-induced NFkB p65 translocation, primary screen, imaging, HUVEC, MLSMR starter and 10KST1 sets (AID 438).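 Further: compound added about 3h40 before a 20 min TNFalpha stimulation.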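 On inhibition: signal is the nuclear over cytoplasmic p65 intensity ratio per well.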 The note with it: HUVEC TNFa-induced p65 nuclear translocation; cell count: measured here: nuclei count (cytotoxicity indicator), at 2.08 µM; inhibition: at 2 µM, stronger effect = higher value, 0% TNFa-plus-vehicle, 100% no-TNFa wells.
A short description of assay [2]: inhibitors of mutant huntingtin aggregation, primary screen, imaging, exon1htt(103Q)mCFP cells, high-content imaging (AID 483;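 active means visual image review flags a hit and inhibition of aggregation exceeds 20%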;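 further: compound exposure lasted 3 days before fixation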;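 on nuclei count: percent of the per-plate median nuclei count of sample wells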). Particulars: exon1htt(103Q)mCFP cell line, aggregate imaging, at 2 µM; inhibition of aggregation: stronger effect = higher value; nuclei count: measured here: cell count, toxicity.
A short description of assay [3]: inhibitors of E-selectin induction by TNFa, primary screen, imaging, HUVEC, immunofluorescence, MLSMR starter and 10KST1 sets (AID 487;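 active means visually confirmed hit in the image check and inhibition above 20%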;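 on inhibition: signal is fraction of cell area covered by stained E-selectin grains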;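 on nuclei count: 100% = median nuclei count of all wells on the same plate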). Particulars: HUVEC TNFalpha-induced E-selectin immunofluorescence imaging, at 2 µM; inhibition: stronger effect = higher value; nuclei count: measured here: cell number, toxicity.
The target of assay [4] is Voltage-gated potassium channel subunit beta-2 (Rattus norvegicus) (UniProt P62483). The experiment in a line: KvBeta enzyme negative modulators, primary screen, biochemical, NADPH fluorescence (AID 622;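 active means fluorescence slope higher than the sample average by over 3 SD, cut at about -0.22 in these data, passing the limit was not always enough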;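 further: slope of raw intensity against log time taken from 70 to 1610 s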). Particulars: recombinant KvBeta, 4-cyanobenzaldehyde reduction, at 10 µM, stronger effect = higher value.
Voltage-gated potassium channel subunit beta-2 (Rattus norvegicus), sequence (P62483 whole entry, looked up): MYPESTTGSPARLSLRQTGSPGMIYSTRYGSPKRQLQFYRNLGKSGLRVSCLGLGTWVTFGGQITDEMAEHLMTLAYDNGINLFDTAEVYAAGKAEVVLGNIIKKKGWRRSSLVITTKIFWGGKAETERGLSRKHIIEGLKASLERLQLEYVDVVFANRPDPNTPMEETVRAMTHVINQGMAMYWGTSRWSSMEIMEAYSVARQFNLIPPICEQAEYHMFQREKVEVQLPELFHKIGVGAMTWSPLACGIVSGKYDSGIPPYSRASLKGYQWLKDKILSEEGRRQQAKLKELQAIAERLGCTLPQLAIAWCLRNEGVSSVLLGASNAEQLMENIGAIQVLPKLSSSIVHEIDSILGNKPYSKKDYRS
Assay [5] has the same target. In words: KvBeta positive modulators, primary screen, biochemical, NADPH fluorescence (AID 623;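 active means NADPH fluorescence slope more negative than the mean of all samples by about 3 SD, 99.7% confidence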;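 further: fluorescence intensity change per second fitted from 20 to 320 s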). The note with it: Recombinant KvBeta, NADPH fluorescence decrease slope, 10 min; at 10 µM; stronger effect = lower value.
Assay [6] deals with Alpha-2C adrenergic receptor (Homo sapiens) (UniProt P18825). The experiment in a line: modulators of alpha2C/GIRK thallium flux, primary screen, cell-based, HEK293 alpha2C/GIRK1/2 (AID 624;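 active means fluorescence slope after compound addition differing from the mean of all screened samples at 99.7% confidence, in either direction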;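 further: slope of fluorescence ratio to pre-addition baseline per second over 15 to 24 s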). The note with it: thallium flux BTC fluorescence, at 10 µM, actives lie on both sides.
Alpha-2C adrenergic receptor (Homo sapiens), sequence (P18825 whole entry, looked up): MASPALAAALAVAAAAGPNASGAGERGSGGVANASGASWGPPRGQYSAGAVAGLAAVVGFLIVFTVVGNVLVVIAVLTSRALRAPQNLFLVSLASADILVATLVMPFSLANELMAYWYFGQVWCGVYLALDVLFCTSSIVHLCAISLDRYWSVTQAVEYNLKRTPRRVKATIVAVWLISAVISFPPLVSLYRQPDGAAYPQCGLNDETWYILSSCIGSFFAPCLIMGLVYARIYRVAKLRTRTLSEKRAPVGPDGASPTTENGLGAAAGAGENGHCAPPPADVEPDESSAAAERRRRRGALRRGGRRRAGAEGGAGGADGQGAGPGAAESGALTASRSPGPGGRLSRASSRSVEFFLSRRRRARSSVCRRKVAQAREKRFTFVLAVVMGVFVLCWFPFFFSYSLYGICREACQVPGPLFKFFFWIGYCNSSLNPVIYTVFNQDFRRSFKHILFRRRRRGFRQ
The nature of assay [7]: inhibitors of larval lipid processing in zebrafish, primary screen, whole organism, PED6 fluorescence, gall bladder and intestine (AID 686;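 active means a full or partial loss of lipid-probe fluorescence in the fish gall bladder, intestine or both, judged by eye; inactive means no fluorescence loss, or compound toxic to the fish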;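 further: larvae 5 to 7 days old with five fish per well; signal comes from phospholipase A2 cleavage of quenched PED6 carried via bile; overnight exposure to compound and PED6 before scoring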). The note with it: Zebrafish larvae PED6 lipid processing, fluorescence scoring; screened at 20 µM (by protocol). The method in brief: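 Test system – live zebrafish larvae aged 5-7 days, whole organism · Buffer or medium – E3 fish medium · Reagent – quenched phospholipase substrate PED6, 100 nM final, ingested by larvae · Doses – 20 µM single dose · Incubation – overnight compound and PED6 incubation · Technique – visual fluorescence microscopy scoring of gall bladder, gut · Read-out basis – visual per-well fluorescence inhibition score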

A short description of assay [8]: inhibitors of Sendai virus-induced IRF3 signaling, primary screen, TLR/RLR signaling modifier project, cell-based, Sendai virus stimulus, luciferase, 10K MLSCN set (AID 602276;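 active means inhibition at or above 50% at 10 µM; inactive means inhibition below 50%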;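 further: firefly luciferase from ISG56 promoter only with Renilla not read in this screen; 0% = Sendai virus plus DMSO and 100% = medium plus DMSO without virus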). Particulars: HEK293 RL24 IRF3 luciferase reporter, at 10 µM, stronger effect = higher value.
Assay [9] is described as follows: inhibitors of poly I:C-induced TLR3 signaling, primary screen, cell-based, poly I:C stimulus, luciferase, 10K MLSCN set (AID 602277;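 active means inhibition of the reporter signal at or above 50%; inactive means inhibition below 50%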). The note with it: HEK293-TLR3 RL24 IRF3 luciferase reporter, at 10 µM, stronger effect = higher value. Background: In a reporter assay the amount or activity of a reporter protein is the signal.

For the compound `COc1cc(CO)cc(-c2cc(CO)cc(OC)c2OC)c1OC`, in [1], the cell count amounted to 547. Further, the inhibition (in general, the relative decrease from the control value, in per cent) is 3.5% (inactive) in assay [1], 49.8% (inactive) in assay [3], 11.3% (inactive) in assay [8] and 15.6% (inactive) in [9]. In addition, in [2], the inhibition of aggregation was 19.5% (inactive). Further, the nuclei count in [2] turned out to be 76.2%; in assay [3] it was 60.6%. The fluorescence slope in [4] was -0.367 (inactive). For the same compound, the NADPH fluorescence slope in assay [5] is -5.9e-05 (inactive). Moreover, in [6], the slope is 0.00523 (inactive). The compound was called inactive in assay [7].

As for `Cc1cc(-c2ccccc2)nc(SCc2ccc(C(=O)O)o2)n1`, the cell count in [1] was 398. Besides, the inhibition was -1.3% (inactive) in assay [1], -106% (inactive) in assay [3], 7.19% (inactive) in [8] and 8.59% (inactive) in assay [9]. Besides, the inhibition of aggregation in assay [2] was 0.6% (inactive). Also, the nuclei count in assay [2] turned out to be 86.2%; in assay [3] it was 105%. Moreover, in assay [4], the fluorescence slope was -0.373 (inactive). The NADPH fluorescence slope in assay [5] is -6.9e-05 (inactive). In assay [6], the slope is 0.00508 (inactive). Besides, in [7], the outcome was inactive.

Consider `O=C(Cc1cccs1)N(c1ccccc1)C1C=CS(=O)(=O)C1` (stereo not drawn), for which, in assay [1], the cell count came to 294. The inhibition was 4.2% (inactive) in assay [1], 8.4% (inactive) in assay [3], 10.7% (inactive) in assay [8] and 15.6% (inactive) in [9]. The inhibition of aggregation in [2] is -21.3% (inactive). Besides, the nuclei count in [2] was determined as 110%; in assay [3], 88.2%. In [4], the fluorescence slope was -0.376 (inactive). For the same compound, the NADPH fluorescence slope in assay [5] was -5.4e-05 (inactive). In addition, in assay [6], the slope is 0.0046 (inactive). The call in [7] was inactive.

As for `CCOC(=O)N1CCN(C(=O)CN(C2CCCCC2)S(=O)(=O)c2ccc(F)cc2)CC1`, the cell count in assay [1] is 645. Moreover, the inhibition in [1] was -10.7% (inactive); in assay [3] it was -51.6% (inactive); in assay [8], 21.5% (inactive); in [9], 81.8% (active). Also, the inhibition of aggregation in [2] was 18.3% (inactive). The nuclei count came out at 81.3% in assay [2] and 108% in [3]. Also, the fluorescence slope in assay [4] is -0.355 (inactive). In assay [5], the NADPH fluorescence slope was -7.3e-05 (inactive). Further, the slope in [6] was 0.00492 (inactive). Also, in assay [7], the call was inactive.

Regarding `Cc1c(CNCc2cccs2)c(C(=O)O)c(C)n1Cc1ccccc1`, the cell count in [1] worked out at 451. The inhibition in assay [1] is 5.5% (inactive); in assay [3], -30.9% (inactive); in assay [8] it was 18.8% (inactive); in assay [9] it was 17% (inactive). Also, in assay [2], the inhibition of aggregation was 3.1% (inactive). Moreover, the values for the nuclei count in assay [2] and in assay [3] were 115% and 101%, respectively. Besides, the fluorescence slope in [4] is -0.454 (inactive). Besides, in assay [5], the NADPH fluorescence slope is -7.6e-05 (inactive). The slope in [6] is 0.00618 (inactive). Also, in assay [7], the call was inactive.

Turning to `COC(=O)CSc1nnc(CSc2nc(C)cc(C)n2)n1Cc1ccco1`, the cell count in assay [1] is 567. Moreover, the inhibition is 5.2% (inactive) in [1], -50.8% (inactive) in assay [3], 1.21% (inactive) in assay [8] and 3.66% (inactive) in assay [9]. Moreover, in [2], the inhibition of aggregation is -0.5% (inactive). For the same compound, the nuclei count in assay [2] was 99.8%; in assay [3] it was 135%. Also, in assay [4], the fluorescence slope is -0.404 (inactive). The NADPH fluorescence slope in assay [5] was -2.4e-05 (inactive). The slope in [6] is 0.00459 (inactive). The outcome in assay [7] was inactive.

As to `COc1ccc(/C=N/n2c(SC)nnc2-c2ccccc2)cc1C`, the cell count in assay [1] is 384. In addition, the inhibition in assay [1] was -0.9% (inactive); in assay [3], -68.1% (inactive); in assay [8], 2.46% (inactive); in assay [9], -2.96% (inactive). Besides, in assay [2], the inhibition of aggregation was 6.2% (inactive). The nuclei count in assay [2] came to 103%; in [3], 117%. In addition, the fluorescence slope in [4] was -0.384 (inactive). The NADPH fluorescence slope in [5] is -2e-05 (inactive). Further, the slope in assay [6] is 0.00536 (inactive). The outcome in assay [7] was inactive.

With `Nn1c(SCC(=O)Nc2ccccc2)nnc1-c1cccnc1`, in assay [1], the cell count was found to be 502. Also, the inhibition in assay [1] is -4.8% (inactive); in assay [3], 7% (inactive); in assay [8], -6.03% (inactive); in assay [9] it was -3.73% (inactive). The inhibition of aggregation in assay [2] was 11% (inactive). Moreover, the nuclei count is 126% in assay [2] and 118% in assay [3]. Also, the fluorescence slope in assay [4] is -0.363 (inactive). Moreover, the NADPH fluorescence slope in assay [5] is -3.7e-05 (inactive). Moreover, the slope in assay [6] is 0.00741 (inactive). Further, the call in assay [7] was inactive.

As for `Clc1ccc(OCc2nnc(SCCN3CCCCC3)n2Cc2ccco2)cc1`, the cell count in [1] came out at 587. Moreover, the inhibition in assay [1] is -2.7% (inactive); in assay [3], 45.2% (inactive); in [8], 8.16% (inactive); in assay [9], 13.8% (inactive). In addition, the inhibition of aggregation in [2] was 6% (inactive). The nuclei count in [2] worked out at 98.8%; in assay [3] it was 88.3%. The fluorescence slope in assay [4] was -0.28 (inactive). Moreover, the NADPH fluorescence slope in assay [5] is -1.2e-05 (inactive). In assay [6], the slope is 0.00483 (inactive). Further, in [7], the outcome was “active; no signal in gallbladder and intestine”.

On to `CCOC(=O)c1cc(CC)sc1NC(=O)COC`, for which the cell count in assay [1] was 324. Also, the inhibition is -6% (inactive) in assay [1], 34% (inactive) in assay [3], 2.16% (inactive) in [8] and 4.15% (inactive) in assay [9]. Besides, the inhibition of aggregation in assay [2] is -9.4% (inactive). Also, the nuclei count in [2] was determined as 86.3%; in [3], 80%. Besides, in [4], the fluorescence slope is -0.321 (inactive). Besides, in assay [5], the NADPH fluorescence slope was -7.5e-06 (inactive). For the same compound, in assay [6], the slope was 0.00509 (inactive). In addition, the compound was classed as inactive in [7].

In the case of `NS(=O)(=O)c1ccc(NC(=O)CSc2nnc(Cc3cccs3)n2-c2ccccc2)cc1`, the cell count in [1] was 253. Moreover, the inhibition in [1] was -10.8% (inactive); in assay [3], -24.9% (inactive); in [8] it was 17.4% (inactive); in assay [9] it was 21.4% (inactive). Besides, the inhibition of aggregation in [2] was 7.5% (inactive). The values for the nuclei count in assay [2] and in [3] were 73.5% and 100%, respectively. In addition, the fluorescence slope in [4] was -0.45 (inactive). In addition, the NADPH fluorescence slope in [5] is -4.3e-05 (inactive). Also, in assay [6], the slope was 0.00519 (inactive). Also, in assay [7], the outcome was inactive.

Turning to `O=C1CCC(C(=O)N(Cc2ccco2)C2(C(=O)NC3CCCC3)CCCCC2)N1` (stereo not drawn), in assay [1], the cell count came to 428. Besides, the inhibition in assay [1] was -6.8% (inactive); in assay [3], -39.9% (inactive); in [8], 5.55% (inactive); in [9], 13.4% (inactive). The inhibition of aggregation in assay [2] was -16.4% (inactive). Besides, the nuclei count is 116% in [2] and 139% in assay [3]. Besides, in assay [4], the fluorescence slope is -0.428 (inactive). Besides, the NADPH fluorescence slope in assay [5] was 4.8e-06 (inactive). Also, the slope in [6] is 0.00488 (inactive). Also, in [7], the outcome was inactive.

`COC(=O)c1ccccc1NC(=O)CN1CCC(n2nnc3cc(F)ccc32)CC1`: the cell count in assay [1] is 488. The inhibition was 6% (inactive) in [1], 35% (inactive) in assay [3], 15.8% (inactive) in assay [8] and 25.9% (inactive) in [9]. In assay [2], the inhibition of aggregation was -5.5% (inactive). Further, the nuclei count in assay [2] amounted to 103%; in assay [3] it was 91.3%. For the same compound, in assay [4], the fluorescence slope was -0.453 (inactive). For the same compound, in assay [5], the NADPH fluorescence slope is -4.1e-05 (inactive). In addition, the slope in assay [6] is 0.00532 (inactive). In addition, the call in assay [7] was inactive.

As for `O=C(Nc1ccncc1)c1cc2ccccc2o1`, the cell count in assay [1] was found to be 165. Moreover, the inhibition in assay [1] was 2.1% (inactive); in assay [3], -106% (inactive); in [8], -36.5% (inactive); in [9], -115% (inactive). Further, in [2], the inhibition of aggregation was 35.8% (inactive). The nuclei count in assay [2] is 101%; in [3] it was 140%. Moreover, the fluorescence slope in assay [4] was -0.382 (inactive). Further, the NADPH fluorescence slope in assay [5] was -4.4e-05 (inactive). The slope in assay [6] is 0.00527 (inactive). Also, the outcome in assay [7] was “inactive; toxic”.
